From ChEMBL document CHEMBL3352557, “Design, synthesis and antimycobacterial activity of various 3-(4-(substitutedsulfonyl)piperazin-1-yl)benzo[d]isoxazole derivatives” (Eur J Med Chem, 2014)
Values after ≈ are worked out from the molar mass of the structure shown.

Assays:
[1] = tested on: Mycobacterium tuberculosis; assay: Antimycobacterial activity against Mycobacterium tuberculosis H37Rv ATCC 27294 after 7 days by MABA method; format: functional; settings: H37Rv ATCC 27294, 168 h
How it was run: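 Two-fold serial dilutions in Middlebrook 7H9GC medium, final 50 to 0.78 µg/mL (DMSO stocks), inoculum 2 × 10^5 CFU/mL. Incubated at 37 °C for 7 days, then 10% Tween 80 and Alamar Blue added and incubated 24 h at 37 °C. Blue read as no growth, pink as growth. MIC is the lowest concentration preventing the blue-to-pink change. Isoniazid and rifampin served as positive controls.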

RAW264.7 = assay: Cytotoxicity against mouse RAW264.7 cells assessed as inhibition of cell growth after 72 hrs by MTT assay; format: cell-based; settings: RAW264.7, 72 h
How it was run: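 Mouse macrophage RAW 264.7 cells exposed to compound for 72 h. Viability was read as cellular conversion of MTT to formazan using a non-radioactive cell proliferation kit, and IC50 was taken from this.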

[2] = Selectivity index, ratio of IC50 for mouse RAW264.7 cells to MIC for Mycobacterium tuberculosis H37Rv ATCC 27294; format: toxicity; settings: read-out: Selectivity Index
[3] = Cytotoxicity against mouse RAW264.7 cells assessed as inhibition of cell growth at 50 ug/mL after 72 hrs by MTT assay; format: cell-based; settings: read-out: GI
How it was run: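 RAW 264.7 mouse macrophage line treated at 50 µg/mL for 72 h. Viability was scored by cellular reduction of MTT to a formazan product in a non-radioactive cell proliferation assay.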

[4] = tested on: Mycobacterium tuberculosis; assay: Antimycobacterial activity against Mycobacterium tuberculosis H37Rv ATCC 27294 assessed as inhibition of cell growth at 3.125 ug/mL after 7 days by MABA method; format: functional; settings: H37Rv ATCC 27294, 168 h, read-out: GI
[5] = tested on: Mycobacterium tuberculosis; assay: Antimycobacterial activity against Mycobacterium tuberculosis H37Rv ATCC 27294 assessed as inhibition of cell growth at 6.25 ug/mL after 7 days by MABA method; format: functional; settings: H37Rv ATCC 27294, 168 h, read-out: GI

SMILES | MIC [1] [mg/L] | other results
c1ccc2c(N3CCNCC3)noc2c1 | 6.25 (≈ 30.8 µM) | IC50 (RAW264.7): 67.9 mg/L (≈ 334 µM); selectivity ratio [2]: 10.8; inhibition at 72 h, 50 ug/mL [3]: 36.8%
Clc1cccc2onc(N3CCNCC3)c12 | 25 (≈ 105 µM) | 
Clc1ccc2c(N3CCNCC3)noc2c1 | 12.5 (≈ 52.6 µM) | IC50 (RAW264.7): 104 mg/L (≈ 436 µM); selectivity ratio [2]: 8.29; inhibition at 72 h, 50 ug/mL [3]: 24.1%
Clc1cccc2c(N3CCNCC3)noc12 | 25 (≈ 105 µM) | 
CS(=O)(=O)N1CCN(c2noc3ccccc23)CC1 | 12.5 (≈ 44.4 µM) | IC50 (RAW264.7): 88 mg/L (≈ 313 µM); selectivity ratio [2]: 7.03; inhibition at 72 h, 50 ug/mL [3]: 28.4%
O=S(=O)(c1ccccc1)N1CCN(c2noc3ccccc23)CC1 | 3.12 (≈ 9.09 µM) | IC50 (RAW264.7): 430 mg/L (≈ 1250 µM); selectivity ratio [2]: 137; inhibition of growth at 3.125 µg/mL [4]: 99%; inhibition at 72 h, 50 ug/mL [3]: 5.82%
Cc1ccc(S(=O)(=O)N2CCN(c3noc4ccccc34)CC2)cc1 | 50 (≈ 140 µM) | 
O=S(=O)(c1ccc(OC(F)(F)F)cc1)N1CCN(c2noc3ccccc23)CC1 | > 50 | 
O=[N+]([O-])c1ccc(S(=O)(=O)N2CCN(c3noc4ccccc34)CC2)cc1 | > 50 | 
O=S(=O)(c1ccc(Br)cc1)N1CCN(c2noc3ccccc23)CC1 | 50 (≈ 118 µM) | 
CS(=O)(=O)N1CCN(c2noc3cccc(Cl)c23)CC1 | > 50 | 
O=S(=O)(c1ccccc1)N1CCN(c2noc3cccc(Cl)c23)CC1 | 25 (≈ 66.2 µM) | 
Cc1ccc(S(=O)(=O)N2CCN(c3noc4cccc(Cl)c34)CC2)cc1 | 6.25 (≈ 15.9 µM) | IC50 (RAW264.7): 116 mg/L (≈ 295 µM); selectivity ratio [2]: 18.5; inhibition of growth at 6.25 µg/mL [5]: 99%; inhibition at 72 h, 50 ug/mL [3]: 21.6%
O=S(=O)(c1ccc(OC(F)(F)F)cc1)N1CCN(c2noc3cccc(Cl)c23)CC1 | 12.5 (≈ 27.1 µM) | IC50 (RAW264.7): 59.3 mg/L (≈ 128 µM); selectivity ratio [2]: 4.74; inhibition at 72 h, 50 ug/mL [3]: 42.2%
O=[N+]([O-])c1ccc(S(=O)(=O)N2CCN(c3noc4cccc(Cl)c34)CC2)cc1 | 50 (≈ 118 µM) | 
O=S(=O)(c1ccc(Br)cc1)N1CCN(c2noc3cccc(Cl)c23)CC1 | 50 (≈ 109 µM) | 
CS(=O)(=O)N1CCN(c2noc3cc(Cl)ccc23)CC1 | > 50 | 
O=S(=O)(c1ccccc1)N1CCN(c2noc3cc(Cl)ccc23)CC1 | 25 (≈ 66.2 µM) | 
Cc1ccc(S(=O)(=O)N2CCN(c3noc4cc(Cl)ccc34)CC2)cc1 | > 50 | 
O=S(=O)(c1ccc(OC(F)(F)F)cc1)N1CCN(c2noc3cc(Cl)ccc23)CC1 | 12.5 (≈ 27.1 µM) | IC50 (RAW264.7): 138 mg/L (≈ 299 µM); selectivity ratio [2]: 11; inhibition at 72 h, 50 ug/mL [3]: 18.1%
O=[N+]([O-])c1ccc(S(=O)(=O)N2CCN(c3noc4cc(Cl)ccc34)CC2)cc1 | 25 (≈ 59.1 µM) | 
O=S(=O)(c1ccc(Br)cc1)N1CCN(c2noc3cc(Cl)ccc23)CC1 | > 50 | 
CS(=O)(=O)N1CCN(c2noc3c(Cl)cccc23)CC1 | 25 (≈ 79.2 µM) | 
O=S(=O)(c1ccccc1)N1CCN(c2noc3c(Cl)cccc23)CC1 | 25 (≈ 66.2 µM) | 
Cc1ccc(S(=O)(=O)N2CCN(c3noc4c(Cl)cccc34)CC2)cc1 | > 50 | 
O=S(=O)(c1ccc(OC(F)(F)F)cc1)N1CCN(c2noc3c(Cl)cccc23)CC1 | > 50 | 
O=[N+]([O-])c1ccc(S(=O)(=O)N2CCN(c3noc4c(Cl)cccc34)CC2)cc1 | 50 (≈ 118 µM) | 
O=S(=O)(c1ccc(Br)cc1)N1CCN(c2noc3c(Cl)cccc23)CC1 | 25 (≈ 54.7 µM) | 
NNC(=O)c1ccncc1 [ISONIAZID] | 0.36 (≈ 2.63 µM) | 
CO[C@H]1/C=C/O[C@@]2(C)Oc3c(C)c(O)c4c(O)c(c(/C=N/N5CCN(C)CC5)c(O)c4c3C2=O)NC(=O)/C(C)=C\C=C\[C@H](C)[C@H](O)[C@@H](C)[C@@H](O)[C@@H](C)[C@H](OC(C)=O)[C@@H]1C [RIFAMPIN] | 1 (≈ 1.22 µM) | 
